Results as given in ChEMBL document CHEMBL1255404, “Spread of OXA-48-encoding plasmid in Turkey and beyond” (2010).
Values after ≈ are worked out from the molar mass of the structure shown.

Key:
Assay type in all cases: functional
[1] = system: Escherichia coli; assay: Antimicrobial activity against Escherichia coli isolate J53 harboring pBb containing beta-lactamase OXA-48 located within transposon Tn1999.2 by Etest method
How it was run: (§1)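 β-Lactam MICs read with Etest strips. Strains are E. coli J53 recipient and J53 transconjugants carrying OXA-48-positive plasmids recovered from clinical enterobacterial isolates.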

[2] = system: Escherichia coli; assay: Antimicrobial activity against Escherichia coli isolate J53 harboring pEcA containing beta-lactamase OXA-48 located within transposon Tn1999.2 by Etest method; how it was run: as §1
[3] = system: Klebsiella pneumoniae; assay: Antimicrobial activity against Klebsiella pneumoniae isolate KpB expressing OXA-48 and CTX-M-15 by Etest method
[4] = system: Escherichia coli; assay: Antimicrobial activity against Escherichia coli isolate A expressing beta-lactamase OXA-48 and TEM-150 by Etest method
[5] = system: Klebsiella pneumoniae; assay: Antimicrobial activity against Klebsiella pneumoniae isolate KpL expressing beta-lactamase OXA-48 by Etest method
[6] = system: Escherichia coli; assay: Antimicrobial activity against Escherichia coli isolate J53 harboring p3A containing beta-lactamase OXA-48 located within transposon Tn1999 by Etest method; how it was run: as §1
[7] = system: Escherichia coli; assay: Antimicrobial activity against Escherichia coli isolate J53 harboring pCF containing beta-lactamase OXA-48 located within transposon Tn1999 by Etest method; how it was run: as §1
[8] = system: Escherichia coli; assay: Antimicrobial activity against Escherichia coli isolate J53 harboring pL containing beta-lactamase OXA-48 located within transposon Tn1999.2 by Etest method; how it was run: as §1
[9] = system: Klebsiella pneumoniae; assay: Antimicrobial activity against Klebsiella pneumoniae isolate Kp11978 expressing beta-lactamase OXA-48, SHV-2a and TEM-1 by Etest method
[10] = system: Escherichia coli; assay: Antimicrobial activity against Escherichia coli isolate TOP10 harboring pPR containing beta-lactamase and TEM-101 by Etest method
How it was run: (§2)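 β-Lactam MICs read with Etest strips. Strains are E. coli TOP10 host and TOP10 transformants made with plasmid DNA extract when conjugation failed. Transformants were selected on LB agar with ticarcillin 50 μg/ml.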

[11] = system: Providencia rettgeri; assay: Antimicrobial activity against Providencia rettgeri isolate expressing beta-lactamase OXA-48 and TEM-101 by Etest method
[12] = system: Klebsiella pneumoniae; assay: Antimicrobial activity against Klebsiella pneumoniae isolate Kp5A expressing beta-lactamase OXA-48 and SHV-5 by Etest method
[13] = system: Klebsiella pneumoniae; assay: Antimicrobial activity against Klebsiella pneumoniae isolate Kp7A expressing beta-lactamase OXA-48 by Etest method
How it was run: (§3)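 MICs of β-lactams read from Etest strips. The test organisms are carbapenem-resistant, OXA-48-positive clinical Enterobacteriaceae isolates recovered from Turkey, Lebanon, Egypt, France and Belgium.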

[14] = system: Escherichia coli; assay: Antimicrobial activity against Escherichia coli isolate J53 by Etest method; how it was run: as §1
[15] = system: Klebsiella pneumoniae; assay: Antimicrobial activity against Klebsiella pneumoniae isolate KpBEL expressing beta-lactamase OXA-48 by Etest method; how it was run: as §3
[16] = system: Citrobacter freundii; assay: Antimicrobial activity against Citrobacter freundii isolate expressing beta-lactamase OXA-48 by Etest method
[17] = system: Enterobacter cloacae; assay: Antimicrobial activity against Enterobacter cloacae isolate 1 expressing beta-lactamase OXA-48 and SHV-5 by Etest method
[18] = system: Enterobacter cloacae; assay: Antimicrobial activity against Enterobacter cloacae isolate 2 expressing beta-lactamase OXA-48 and SHV-5 by Etest method
[19] = system: Escherichia coli; assay: Antimicrobial activity against Escherichia coli isolate J53 harboring p6A containing beta-lactamase OXA-48 located within transposon Tn1999 by Etest method; how it was run: as §1
[20] = system: Klebsiella pneumoniae; assay: Antimicrobial activity against Klebsiella pneumoniae isolate KpBIC expressing beta-lactamase OXA-48 by Etest method; how it was run: as §3
[21] = system: Escherichia coli; assay: Antimicrobial activity against Escherichia coli isolate J53 harboring pEnc1 containing beta-lactamase OXA-48 located within transposon Tn1999 by Etest method; how it was run: as §1
[22] = system: Escherichia coli; assay: Antimicrobial activity against Escherichia coli isolate TOP10 by Etest method; how it was run: as §2
[23] = system: Escherichia coli; assay: Antimicrobial activity against Escherichia coli isolate J53 harboring pBEL containing beta-lactamase OXA-48 located within transposon Tn1999.2 by Etest method; how it was run: as §1
[24] = system: Klebsiella pneumoniae; assay: Antimicrobial activity against Klebsiella pneumoniae isolate KpI-1 expressing beta-lactamase OXA-48 and CTX-M-15 by Etest method
[25] = system: Klebsiella pneumoniae; assay: Antimicrobial activity against Klebsiella pneumoniae isolate Kp3A expressing beta-lactamase OXA-48 by Etest method; how it was run: as §3
[26] = system: Escherichia coli; assay: Antimicrobial activity against Escherichia coli isolate TOP10 harboring pBIC containing beta-lactamase OXA-48 located within transposon Tn1999.2 by Etest method; how it was run: as §2
[27] = system: Klebsiella pneumoniae; assay: Antimicrobial activity against Klebsiella pneumoniae isolate KpI-2 expressing beta-lactamase OXA-48 and CTX-M-15 by Etest method
[28] = system: Klebsiella pneumoniae; assay: Antimicrobial activity against Klebsiella pneumoniae isolate KpE expressing beta-lactamase OXA-48 and CTX-M-15 by Etest method
[29] = system: Escherichia coli; assay: Antimicrobial activity against Escherichia coli isolate J53 harboring pEnc2 containing beta-lactamase OXA-48 located within transposon Tn1999 by Etest method; how it was run: as §1
[30] = system: Klebsiella pneumoniae; assay: Antimicrobial activity against Klebsiella pneumoniae isolate Kp6A expressing beta-lactamase OXA-48 and TEM-150 by Etest method
[31] = system: Escherichia coli; assay: Antimicrobial activity against Escherichia coli isolate J53 harboring p7A containing beta-lactamase OXA-48 located within transposon Tn1999 by Etest method; how it was run: as §1
[32] = system: Escherichia coli; assay: Antimicrobial activity against Escherichia coli isolate J53 harboring pE containing beta-lactamase OXA-48 located within transposon Tn1999.2 by Etest method; how it was run: as §1
[33] = system: Escherichia coli; assay: Antimicrobial activity against Escherichia coli isolate J53 harboring p4A containing beta-lactamase OXA-48 located within transposon Tn1999 by Etest method; how it was run: as §1
[34] = system: Escherichia coli; assay: Antimicrobial activity against Escherichia coli isolate J53 harboring p5A containing beta-lactamase OXA-48 located within transposon Tn1999 by Etest method; how it was run: as §1
[35] = system: Escherichia coli; assay: Antimicrobial activity against Escherichia coli isolate J53 harboring pI-1 containing beta-lactamase OXA-48 located within transposon Tn1999.2 by Etest method; how it was run: as §1
[36] = system: Klebsiella pneumoniae; assay: Antimicrobial activity against Klebsiella pneumoniae isolate Kp4A expressing beta-lactamase OXA-48 and CTX-M-15 by Etest method
[37] = system: Escherichia coli; assay: Antimicrobial activity against Escherichia coli isolate J53 harboring pA-1 containing beta-lactamase OXA-48 located within transposon Tn1999 by Etest method; how it was run: as §1
[38] = system: Escherichia coli; assay: Antimicrobial activity against Escherichia coli isolate J53 harboring pI-2 containing beta-lactamase OXA-48 located within transposon Tn1999.2 by Etest method; how it was run: as §1

Structure (SMILES)	MIC [1] [µg/mL]	MIC [2] [µg/mL]	MIC [3] [µg/mL]	MIC [5] [µg/mL]	MIC [6] [µg/mL]	MIC [7] [µg/mL]	MIC [8] [µg/mL]	MIC [10] [µg/mL]	MIC [13] [µg/mL]	MIC [15] [µg/mL]	MIC [19] [µg/mL]	MIC [20] [µg/mL]	MIC [23] [µg/mL]	MIC [25] [µg/mL]	MIC [31] [µg/mL]	MIC [32] [µg/mL]	MIC [33] [µg/mL]	MIC [34] [µg/mL]	MIC [35] [µg/mL]	MIC [38] [µg/mL]	also measured
C[C@@H](O)[C@H]1C(=O)N2C(C(=O)O)=C(S[C@@H]3CN[C@H](C(=O)Nc4cccc(C(=O)O)c4)C3)[C@H](C)[C@H]12	0.25 (≈ 0.526 µM)	0.25 (≈ 0.526 µM)	> 32	> 16	0.25 (≈ 0.526 µM)	0.25 (≈ 0.526 µM)	4 (≈ 8.41 µM)	0.75 (≈ 1.58 µM)	> 32	4 (≈ 8.41 µM)	0.12 (≈ 0.252 µM)	2 (≈ 4.21 µM)	2 (≈ 4.21 µM)	> 32	0.19 (≈ 0.4 µM)	3 (≈ 6.31 µM)	0.12 (≈ 0.252 µM)	0.12 (≈ 0.252 µM)	0.25 (≈ 0.526 µM)	0.25 (≈ 0.526 µM)	MIC [4]: > 32 µg/mL; MIC [9]: 64 µg/mL (≈ 135 µM); MIC [11]: > 32 µg/mL; MIC [12]: > 32 µg/mL; MIC [14]: 0.06 µg/mL (≈ 0.126 µM); MIC [16]: > 32 µg/mL; MIC [17]: 0.5 µg/mL (≈ 1.05 µM); MIC [18]: 0.75 µg/mL (≈ 1.58 µM); MIC [21]: 0.125 µg/mL (≈ 0.263 µM); MIC [22]: 0.06 µg/mL (≈ 0.126 µM); MIC [24]: 24 µg/mL (≈ 50.5 µM); MIC [26]: 0.5 µg/mL (≈ 1.05 µM); MIC [27]: 24 µg/mL (≈ 50.5 µM); MIC [28]: 3 µg/mL (≈ 6.31 µM); MIC [29]: 0.19 µg/mL (≈ 0.4 µM); MIC [30]: > 32 µg/mL; MIC [36]: > 32 µg/mL; MIC [37]: 0.19 µg/mL (≈ 0.4 µM)
CO/N=C(\C(=O)N[C@@H]1C(=O)N2C(C(=O)[O-])=C(C[N+]3(C)CCCC3)CS[C@H]12)c1csc(N)n1	< 0.5	0.12 (≈ 0.25 µM)	> 512	0.12 (≈ 0.25 µM)	–	0.12 (≈ 0.25 µM)	0.06 (≈ 0.125 µM)	0.5 (≈ 1.04 µM)	0.5 (≈ 1.04 µM)	0.12 (≈ 0.25 µM)	0.12 (≈ 0.25 µM)	0.5 (≈ 1.04 µM)	0.12 (≈ 0.25 µM)	0.5 (≈ 1.04 µM)	0.5 (≈ 1.04 µM)	0.12 (≈ 0.25 µM)	0.12 (≈ 0.25 µM)	0.12 (≈ 0.25 µM)	0.12 (≈ 0.25 µM)	0.12 (≈ 0.25 µM)	MIC [14]: 0.03 µg/mL (≈ 0.0624 µM); MIC [26]: 0.5 µg/mL (≈ 1.04 µM)
C[C@H]1[C@H](NC(=O)/C(=N\OC(C)(C)C(=O)O)c2csc(N)n2)C(=O)N1S(=O)(=O)O [AZTREONAM]	< 0.12	0.06 (≈ 0.138 µM)	–	0.06 (≈ 0.138 µM)	0.06 (≈ 0.138 µM)	0.06 (≈ 0.138 µM)	0.06 (≈ 0.138 µM)	0.06 (≈ 0.138 µM)	0.06 (≈ 0.138 µM)	0.06 (≈ 0.138 µM)	0.06 (≈ 0.138 µM)	0.06 (≈ 0.138 µM)	0.06 (≈ 0.138 µM)	0.06 (≈ 0.138 µM)	0.06 (≈ 0.138 µM)	0.06 (≈ 0.138 µM)	0.06 (≈ 0.138 µM)	0.06 (≈ 0.138 µM)	0.06 (≈ 0.138 µM)	0.06 (≈ 0.138 µM)	MIC [21]: 0.06 µg/mL (≈ 0.138 µM); MIC [29]: 0.06 µg/mL (≈ 0.138 µM)
